Test results as given in ChEMBL document CHEMBL4190249, “Antiproliferative and apoptotic activities of sequence-specific histone acetyltransferase inhibitors” (Eur J Med Chem, 2017).
Activity calls are given as the source filed them. The calls are words filed in the database; no cut-off is given here.

Key:
[1] = molecular target: Histone acetyltransferase p300 (Homo sapiens, UniProt Q09472); assay: Inhibition of p300 (unknown origin) using H3 peptide and acetyl-coA as substrate by fluorometric assay
Procedure, shortened: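 Fluorometric HAT kit assay with recombinant p300 core domain as enzyme and acetyl-CoA plus H3 histone peptide as substrates. Effectors were tested at 1 and 5 μM. HeLa nuclear extract served as positive control, and 0.5% DMSO was set as 100% activity.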

dsDNA [2] = assay: Binding affinity to 5'-ACTTATTCCATATAGA-3'/3'-TGAATAAGGTATATCT-5' dsDNA (unknown origin) assessed as change in melting temperature at 2.5 uM by spectrophotometric method; format: nucleic-acid assay
dsDNA [3] = assay: Binding affinity to 5'-ACTTATCCACTATAGA-3'/3'-TGAATAGGTGATATCT-5' dsDNA (unknown origin) assessed as change in melting temperature at 2.5 uM by spectrophotometric method; format: nucleic-acid assay
A549 [4] = assay: Antiproliferative activity against human A549 cells at 0.1 to 10 uM after 96 hrs by WST8 assay; format: functional, cell-based
Procedure, shortened: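 Cells seeded at 5×10^3 per well and grown 24 h at 37°C, 5% CO2. A549 medium was DMEM with 10% FBS and 2 mM L-glutamine. SW620 medium had 10% FBS and 1% penicillin/streptomycin. Medium was then replaced with conjugate at 0.1, 1, 5 or 10 μM for 96 h. WST-8 reagent was added and absorbance read at 450 nm. Results are mean ± SD.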

[5] = molecular target: Cellular tumor antigen p53 (Homo sapiens) (UniProt P04637); assay: Activation of p53 in human A549 cells assessed as upregulation of SPATA18 gene expression at 2 uM after 48 hrs by microarray analysis relative to control; format: cell-based
Procedure, shortened: (§1)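 A549 cells plated at 2×10^5 cells/well, treated 48 h at 2 μM, with DMSO vehicle as control. Whole-genome transcriptional profiling followed the manufacturer's protocol. Total RNA integrity was checked by Bioanalyzer before arraying.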

[6] = molecular target: Cellular tumor antigen p53 (Homo sapiens) (UniProt P04637); assay: Activation of p53 in human A549 cells assessed as upregulation of EDA2R gene expression at 2 uM after 48 hrs by microarray analysis relative to control; format: cell-based; procedure, shortened: as §1
A549 [7] = assay: Upregulation of ABCA12 gene expression in human A549 cells at 2 uM after 48 hrs by microarray analysis relative to control; format: functional; procedure, shortened: as §1
[8] = molecular target: Cellular tumor antigen p53 (Homo sapiens) (UniProt P04637); assay: Activation of p53 in human A549 cells assessed as upregulation of BTG2 gene expression at 2 uM after 48 hrs by microarray analysis relative to control; format: cell-based; procedure, shortened: as §1
A549 [9] = assay: Upregulation of MIR3189 gene expression in human A549 cells at 2 uM after 48 hrs by microarray analysis relative to control; format: functional; procedure, shortened: as §1
A549 [10] = assay: Upregulation of CDKN1A gene expression in human A549 cells at 2 uM after 48 hrs by microarray analysis relative to control; format: functional; procedure, shortened: as §1
A549 [11] = assay: Upregulation of SULF2 gene expression in human A549 cells at 2 uM after 48 hrs by microarray analysis relative to control; format: functional; procedure, shortened: as §1
A549 [12] = assay: Upregulation of WDR63 gene expression in human A549 cells at 2 uM after 48 hrs by microarray analysis relative to control; format: functional; procedure, shortened: as §1
[13] = molecular target: Cellular tumor antigen p53 (Homo sapiens) (UniProt P04637); assay: Activation of p53 in human A549 cells assessed as upregulation of FDXR gene expression at 2 uM after 48 hrs by microarray analysis relative to control; format: cell-based; procedure, shortened: as §1
[14] = molecular target: Cellular tumor antigen p53 (Homo sapiens) (UniProt P04637); assay: Activation of p53 in human A549 cells assessed as upregulation of MDM2 gene expression at 2 uM after 48 hrs by microarray analysis relative to control; format: cell-based; procedure, shortened: as §1
A549 [15] = assay: Upregulation of UIMC1 gene expression in human A549 cells at 2 uM after 48 hrs by microarray analysis relative to control; format: functional; procedure, shortened: as §1
A549 [16] = assay: Upregulation of MIR4713 gene expression in human A549 cells at 2 uM after 48 hrs by microarray analysis relative to control; format: functional; procedure, shortened: as §1
[17] = molecular target: Cellular tumor antigen p53 (Homo sapiens) (UniProt P04637); assay: Activation of p53 in human A549 cells assessed as upregulation of SESN1 gene expression at 2 uM after 48 hrs by microarray analysis relative to control; format: cell-based; procedure, shortened: as §1
A549 [18] = assay: Upregulation of SCARNA7 gene expression in human A549 cells at 2 uM after 48 hrs by microarray analysis relative to control; format: functional; procedure, shortened: as §1
A549 [19] = assay: Upregulation of MIR3685 gene expression in human A549 cells at 2 uM after 48 hrs by microarray analysis relative to control; format: functional; procedure, shortened: as §1
[20] = molecular target: Cellular tumor antigen p53 (Homo sapiens) (UniProt P04637); assay: Activation of p53 in human A549 cells assessed as upregulation of CYFIP2 gene expression at 2 uM after 48 hrs by microarray analysis relative to control; format: cell-based; procedure, shortened: as §1
A549 [21] = assay: Upregulation of POLH gene expression in human A549 cells at 2 uM after 48 hrs by microarray analysis relative to control; format: functional; procedure, shortened: as §1
[22] = molecular target: Cellular tumor antigen p53 (Homo sapiens) (UniProt P04637); assay: Activation of p53 in human A549 cells assessed as upregulation of TP53INP1 gene expression at 2 uM after 48 hrs by microarray analysis relative to control; format: cell-based; procedure, shortened: as §1
[23] = molecular target: Cellular tumor antigen p53 (Homo sapiens) (UniProt P04637); assay: Activation of p53 in human A549 cells assessed as upregulation of CD70 gene expression at 2 uM after 48 hrs by microarray analysis relative to control; format: cell-based; procedure, shortened: as §1
[24] = molecular target: Cellular tumor antigen p53 (Homo sapiens) (UniProt P04637); assay: Activation of p53 in human A549 cells assessed as upregulation of FAS gene expression at 2 uM after 48 hrs by microarray analysis relative to control; format: cell-based; procedure, shortened: as §1
A549 [25] = assay: Upregulation of GDF15 gene expression in human A549 cells at 2 uM after 48 hrs by microarray analysis relative to control; format: functional; procedure, shortened: as §1
A549 [26] = assay: Upregulation of GAS6-AS1 gene expression in human A549 cells at 2 uM after 48 hrs by microarray analysis relative to control; format: functional; procedure, shortened: as §1
A549 [27] = assay: Upregulation of ANKRD1 gene expression in human A549 cells at 2 uM after 48 hrs by microarray analysis relative to control; format: functional; procedure, shortened: as §1
[28] = molecular target: Cellular tumor antigen p53 (Homo sapiens) (UniProt P04637); assay: Activation of p53 in human A549 cells assessed as upregulation of DDB2 gene expression at 2 uM after 48 hrs by microarray analysis relative to control; format: cell-based; procedure, shortened: as §1
A549 [29] = assay: Upregulation of NEFL gene expression in human A549 cells at 2 uM after 48 hrs by microarray analysis relative to control; format: functional; procedure, shortened: as §1
A549 [30] = assay: Downregulation of SNORA9 gene expression in human A549 cells at 2 uM after 48 hrs by microarray analysis relative to control; format: functional; procedure, shortened: as §1
A549 [31] = assay: Downregulation of ALDH1L2 gene expression in human A549 cells at 2 uM after 48 hrs by microarray analysis relative to control; format: functional; procedure, shortened: as §1
[32] = molecular target: Cellular tumor antigen p53 (Homo sapiens) (UniProt P04637); assay: Activation of p53 in human A549 cells assessed as downregulation of CARS gene expression at 2 uM after 48 hrs by microarray analysis relative to control; format: cell-based; procedure, shortened: as §1
A549 [33] = assay: Downregulation of ASNS gene expression in human A549 cells at 2 uM after 48 hrs by microarray analysis relative to control; format: functional; procedure, shortened: as §1
A549 [34] = assay: Downregulation of TAS2R30 gene expression in human A549 cells at 2 uM after 48 hrs by microarray analysis relative to control; format: functional; procedure, shortened: as §1
[35] = molecular target: Cellular tumor antigen p53 (Homo sapiens) (UniProt P04637); assay: Activation of p53 in human A549 cells assessed as downregulation of STC2 gene expression at 2 uM after 48 hrs by microarray analysis relative to control; format: cell-based; procedure, shortened: as §1
A549 [36] = assay: Downregulation of ULBP1 gene expression in human A549 cells at 2 uM after 48 hrs by microarray analysis relative to control; format: functional; procedure, shortened: as §1
A549 [37] = assay: Downregulation of GUSBP3 gene expression in human A549 cells at 2 uM after 48 hrs by microarray analysis relative to control; format: functional; procedure, shortened: as §1
[38] = molecular target: Cellular tumor antigen p53 (Homo sapiens) (UniProt P04637); assay: Activation of p53 in human A549 cells assessed as downregulation of CHAC1 gene expression at 2 uM after 48 hrs by microarray analysis relative to control; format: cell-based; procedure, shortened: as §1
A549 [39] = assay: Induction of apoptosis in human A549 cells at 2 uM after 48 hrs by Annexin V-FITC/ethidium homodimer-3/Hoechst 33342 staining based fluorescence microscopic method; format: functional, cell-based
Procedure, shortened: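 A549 cells seeded in chamber slides at 2×10^4 cells/well and exposed to 2 μM for 48 h; vehicle control 0.1% DMSO. Cells were washed in binding buffer and stained with FITC-annexin V (apoptotic), ethidium homodimer III (necrotic) and Hoechst 33342 (all nuclei), then imaged by confocal fluorescence microscopy.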

Chain of Cellular tumor antigen p53 (Homo sapiens) (P04637 whole entry, looked up): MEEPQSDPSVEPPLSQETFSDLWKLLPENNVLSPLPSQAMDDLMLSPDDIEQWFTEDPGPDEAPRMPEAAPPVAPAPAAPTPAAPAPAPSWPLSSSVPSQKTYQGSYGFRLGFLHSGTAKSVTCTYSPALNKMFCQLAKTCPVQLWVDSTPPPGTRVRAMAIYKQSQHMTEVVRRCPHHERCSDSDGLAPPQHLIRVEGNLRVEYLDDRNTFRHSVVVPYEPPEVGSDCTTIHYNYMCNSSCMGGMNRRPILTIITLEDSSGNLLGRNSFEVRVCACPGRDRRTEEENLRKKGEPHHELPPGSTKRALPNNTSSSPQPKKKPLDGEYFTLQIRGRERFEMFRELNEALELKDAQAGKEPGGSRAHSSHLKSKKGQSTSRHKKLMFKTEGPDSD
Chain of Histone acetyltransferase p300 (Q09472 whole entry, the tested form may be a part): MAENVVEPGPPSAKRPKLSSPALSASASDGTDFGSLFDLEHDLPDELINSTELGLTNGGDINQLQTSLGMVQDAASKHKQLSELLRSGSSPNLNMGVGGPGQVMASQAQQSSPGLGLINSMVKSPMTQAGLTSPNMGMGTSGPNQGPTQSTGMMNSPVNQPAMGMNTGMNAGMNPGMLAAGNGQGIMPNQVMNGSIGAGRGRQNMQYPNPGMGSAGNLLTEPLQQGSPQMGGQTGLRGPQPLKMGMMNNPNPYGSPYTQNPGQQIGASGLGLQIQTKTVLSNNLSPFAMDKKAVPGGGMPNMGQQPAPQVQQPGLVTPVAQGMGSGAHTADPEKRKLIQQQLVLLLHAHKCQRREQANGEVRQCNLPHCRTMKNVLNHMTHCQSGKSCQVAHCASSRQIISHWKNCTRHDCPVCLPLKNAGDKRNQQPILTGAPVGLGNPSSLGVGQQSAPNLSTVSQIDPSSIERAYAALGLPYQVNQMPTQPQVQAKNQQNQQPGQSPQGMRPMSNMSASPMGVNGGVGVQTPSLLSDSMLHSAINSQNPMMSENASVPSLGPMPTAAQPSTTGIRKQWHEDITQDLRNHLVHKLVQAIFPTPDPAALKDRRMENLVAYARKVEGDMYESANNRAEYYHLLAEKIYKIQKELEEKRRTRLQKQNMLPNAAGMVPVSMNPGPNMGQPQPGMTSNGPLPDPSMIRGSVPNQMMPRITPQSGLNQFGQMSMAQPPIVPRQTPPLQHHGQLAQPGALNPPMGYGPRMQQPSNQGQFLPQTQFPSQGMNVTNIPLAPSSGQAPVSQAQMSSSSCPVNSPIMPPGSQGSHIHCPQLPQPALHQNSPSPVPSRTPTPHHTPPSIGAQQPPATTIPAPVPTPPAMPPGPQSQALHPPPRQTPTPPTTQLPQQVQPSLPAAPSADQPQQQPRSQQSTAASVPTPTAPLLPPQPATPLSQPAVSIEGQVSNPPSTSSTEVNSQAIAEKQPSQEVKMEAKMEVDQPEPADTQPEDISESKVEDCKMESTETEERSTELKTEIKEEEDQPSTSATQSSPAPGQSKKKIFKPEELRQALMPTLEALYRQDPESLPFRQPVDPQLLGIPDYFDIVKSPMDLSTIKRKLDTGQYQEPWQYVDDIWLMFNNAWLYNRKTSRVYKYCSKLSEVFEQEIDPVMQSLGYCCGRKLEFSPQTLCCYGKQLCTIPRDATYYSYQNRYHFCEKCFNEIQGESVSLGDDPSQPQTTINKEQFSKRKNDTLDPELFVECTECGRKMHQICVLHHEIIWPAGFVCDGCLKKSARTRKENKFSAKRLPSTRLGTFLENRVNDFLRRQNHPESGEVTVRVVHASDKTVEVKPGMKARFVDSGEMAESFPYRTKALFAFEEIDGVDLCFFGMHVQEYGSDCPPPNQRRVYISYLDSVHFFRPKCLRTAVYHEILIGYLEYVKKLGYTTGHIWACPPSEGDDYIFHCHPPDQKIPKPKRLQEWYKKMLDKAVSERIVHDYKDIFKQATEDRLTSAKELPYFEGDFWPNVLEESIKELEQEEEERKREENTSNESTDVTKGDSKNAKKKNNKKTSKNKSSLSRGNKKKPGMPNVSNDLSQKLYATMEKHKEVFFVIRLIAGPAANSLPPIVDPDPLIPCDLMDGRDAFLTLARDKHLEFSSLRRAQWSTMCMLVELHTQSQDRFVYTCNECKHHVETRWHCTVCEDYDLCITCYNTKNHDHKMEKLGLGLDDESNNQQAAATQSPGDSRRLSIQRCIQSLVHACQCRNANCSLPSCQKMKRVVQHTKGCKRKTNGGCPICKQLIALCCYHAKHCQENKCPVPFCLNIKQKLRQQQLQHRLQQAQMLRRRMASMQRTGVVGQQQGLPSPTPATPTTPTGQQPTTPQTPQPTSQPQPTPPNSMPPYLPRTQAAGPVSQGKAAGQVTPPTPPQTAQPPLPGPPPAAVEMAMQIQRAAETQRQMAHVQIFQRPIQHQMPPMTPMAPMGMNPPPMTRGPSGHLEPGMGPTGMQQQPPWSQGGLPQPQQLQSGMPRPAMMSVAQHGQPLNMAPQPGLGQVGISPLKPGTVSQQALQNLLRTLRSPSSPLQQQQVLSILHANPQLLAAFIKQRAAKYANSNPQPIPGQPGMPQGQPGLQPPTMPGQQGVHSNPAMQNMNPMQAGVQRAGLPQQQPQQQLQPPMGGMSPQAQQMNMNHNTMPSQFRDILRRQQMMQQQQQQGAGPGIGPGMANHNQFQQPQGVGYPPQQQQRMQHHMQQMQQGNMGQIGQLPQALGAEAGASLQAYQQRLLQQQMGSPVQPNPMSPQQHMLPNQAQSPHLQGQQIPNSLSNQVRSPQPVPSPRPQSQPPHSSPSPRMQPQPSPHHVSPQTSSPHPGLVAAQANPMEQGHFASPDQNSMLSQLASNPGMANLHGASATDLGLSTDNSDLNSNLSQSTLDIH

CCCCCCCCCCCCCCOc1cc(OCCCCCC(=O)NCCC(=O)Nc2cc(C(=O)Nc3cn(C)c(C(=O)Nc4cn(C)c(C(=O)Nc5cc(C(=O)NCCCC(=O)Nc6cc(C(=O)Nc7cc(C(=O)Nc8cc(C(=O)Nc9cc(C(=O)O)n(C)c9)n(C)c8)n(C)c7)n(C)c6)n(C)c5)n4)n3)n(C)c2)cc(O)c1C(=O)O
inhibition [1]: Dose-dependent effect

CCCCCCCCCCCCCCOc1cc(OCCCCCC(=O)NCCC(=O)Nc2cc(C(=O)Nc3cn(C)c(C(=O)Nc4cn(C)c(C(=O)Nc5cc(C(=O)NCCCC(=O)Nc6cc(C(=O)Nc7cc(C(=O)Nc8cc(C(=O)Nc9cc(C(=O)NCCCN(C)C)n(C)c9)n(C)c8)n(C)c7)n(C)c6)n(C)c5)n4)n3)n(C)c2)cc(O)c1C(=O)O
inhibition [1]: Dose-dependent effect

CC1=NN(c2ccc(C(=O)NCCC(=O)NCCC(=O)Nc3cc(C(=O)Nc4cn(C)c(C(=O)Nc5cn(C)c(C(=O)Nc6cc(C(=O)NCCCC(=O)Nc7cc(C(=O)Nc8cc(C(=O)Nc9cc(C(=O)Nc%10cc(C(=O)NCCCN(C)C)n(C)c%10)n(C)c9)n(C)c8)n(C)c7)n(C)c6)n5)n4)n(C)c3)cc2)C(=O)/C1=C/c1ccc(-c2cc(C)c(C)cc2[N+](=O)[O-])o1
ΔTm (dsDNA [2]): 16.9 °C | ΔTm (dsDNA [3]): 11 °C | IC50 [1]: 3.9 to 4.2 µM | Activity (A549 [4]): Active

CC1=NN(c2ccc(C(=O)NCCOCCOCC(=O)NCCC(=O)Nc3cn(C)c(C(=O)Nc4cc(C(=O)Nc5cn(C)c(C(=O)Nc6cn(C)c(C(=O)NCCCC(=O)Nc7cc(C(=O)Nc8cc(C(=O)Nc9cc(C(=O)Nc%10cc(C(=O)NCCCN(C)C)n(C)c%10)n(C)c9)n(C)c8)n(C)c7)n6)n5)n(C)c4)n3)cc2)C(=O)/C1=C/c1ccc(-c2cc(C)c(C)cc2[N+](=O)[O-])o1
ΔTm (dsDNA [2]): 13.6 °C | ΔTm (dsDNA [3]): 20.9 °C | IC50 [1]: 3.9 to 4.2 µM | Activity (A549 [4]): Active | Activity [5]: inactive | Activity [6]: inactive | Activity (A549 [7]): inactive | Activity [8]: inactive | Activity (A549 [9]): inactive | Activity (A549 [10]): inactive | Activity (A549 [11]): inactive | Activity (A549 [12]): inactive | Activity [13]: inactive | Activity [14]: inactive | Activity (A549 [15]): inactive | Activity (A549 [16]): inactive | Activity [17]: inactive | Activity (A549 [18]): inactive | Activity (A549 [19]): inactive | Activity [20]: inactive | Activity (A549 [21]): inactive | Activity [22]: inactive | Activity [23]: inactive | Activity [24]: inactive | Activity (A549 [25]): inactive | Activity (A549 [26]): inactive | Activity (A549 [27]): inactive | Activity [28]: inactive | Activity (A549 [29]): inactive | Activity (A549 [30]): inactive | Activity (A549 [31]): inactive | Activity [32]: inactive | Activity (A549 [33]): inactive | Activity (A549 [34]): inactive | Activity [35]: inactive | Activity (A549 [36]): inactive | Activity (A549 [37]): inactive | Activity [38]: inactive | Activity (A549 [39]): inactive
